# Measurements published in ChEMBL document CHEMBL5724801, “EUbOPEN Chemogenomics Library - Multiplex” (2024).
# Where “and” joins values, the source holds several entries; their conditions need not be identical. Equal entries are not always repeated.
# Tested on: U2OS
# Assay: Multiplex assay against U2OS
# Assay type: toxicity, cell-based
# Conditions: human, 12 h, 1 µM, compound concentration 1 uM
# How it was run: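 Cells stained live at seeding with Hoechst33342, BioTracker Green Microtubule Cytoskeleton Dye, MitoTracker Red and Annexin V Alexa Fluor 680 were imaged on a CQ1 microscope at 37°C and 5% CO2 after compound addition. Their classification by CellPathfinder machine-learning gating ran from Hoechst high-intensity objects versus normal cells, to healthy, pyknosed or fragmented nuclei among normal cells, to mitotic or apoptotic among pyknosed cells. Tubulin, mitochondrial-mass and membrane-permeability phenotypes are per cents of healthy-nucleus cells.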
Compound,Population Apoptotic (%),Population Fragmented Nuclei (%),Population Healthy Nuclei (%),Population Hoechst High Intensity Objects (%),Population Membrane Permeable-Phenotype (%),Population Mitochondria Different-Phenotype (%),Population Mitotic Cells (%),Population Normal (%),Population Pyknosed Nuclei (%),Population Tubulin-Different-Phenotype (%)
CSc1ccccc1N1CCN(CCCCCC(=O)NC2CCCc3ccccc32)CC1.Cl (centres undefined),62% and 36%,22% and 24%,61% and 63%,9% and 3%,73% and 51%,71% and 85%,37% and 63%,90% and 96%,15% and 11%,88% and 72%
Cc1noc(-c2ccc(-c3ccc(CC(=O)O)cc3)cc2)c1NC(=O)O[C@H](C)c1ccccc1Cl,95% and 85%,21% and 19%,69% and 74%,4% and 0%,7% and 2%,5% and 2%,5% and 14%,95% and 99%,9% and 7%,4%

# Same assay, conditions: human, 12 h, 1 µM, compound concentration 1 uM
row,Compound,Total Cell Count
1,CSc1ccccc1N1CCN(CCCCCC(=O)NC2CCCc3ccccc32)CC1.Cl (centres undefined),222 and 101
2,Cc1noc(-c2ccc(-c3ccc(CC(=O)O)cc3)cc2)c1NC(=O)O[C@H](C)c1ccccc1Cl,231 and 101

# Same assay, conditions: human, 12 h, 10 µM, compound concentration 10 uM
Compound,Population Apoptotic (%),Population Fragmented Nuclei (%),Population Healthy Nuclei (%),Population Hoechst High Intensity Objects (%),Population Membrane Permeable-Phenotype (%),Population Mitochondria Different-Phenotype (%),Population Mitotic Cells (%),Population Normal (%),Population Pyknosed Nuclei (%),Population Tubulin-Different-Phenotype (%)
CSc1ccccc1N1CCN(CCCCCC(=O)NC2CCCc3ccccc32)CC1.Cl (centres undefined),70% and 84%,41% and 23%,39% and 55%,8% and 4%,67% and 60%,90% and 92%,29% and 16%,91% and 95%,18% and 21%,96% and 98%
Cc1noc(-c2ccc(-c3ccc(CC(=O)O)cc3)cc2)c1NC(=O)O[C@H](C)c1ccccc1Cl,78% and 71%,29% and 11%,61% and 83%,2%,11% and 6%,4% and 2%,21% and 28%,97%,9% and 5%,6%

# Same assay, conditions: human, 12 h, 10 µM, compound concentration 10 uM
row,Compound,Total Cell Count
1,CSc1ccccc1N1CCN(CCCCCC(=O)NC2CCCc3ccccc32)CC1.Cl (centres undefined),221 and 125
2,Cc1noc(-c2ccc(-c3ccc(CC(=O)O)cc3)cc2)c1NC(=O)O[C@H](C)c1ccccc1Cl,242 and 138

# Same assay, conditions: human, 24 h, 1 µM, compound concentration 1 uM
Compound,Population Apoptotic (%),Population Fragmented Nuclei (%),Population Healthy Nuclei (%),Population Hoechst High Intensity Objects (%),Population Membrane Permeable-Phenotype (%),Population Mitochondria Different-Phenotype (%),Population Mitotic Cells (%),Population Normal (%),Population Pyknosed Nuclei (%),Population Tubulin-Different-Phenotype (%)
CSc1ccccc1N1CCN(CCCCCC(=O)NC2CCCc3ccccc32)CC1.Cl (centres undefined),54% and 58%,22% and 25%,60% and 58%,6% and 2%,63% and 46%,63% and 74%,45% and 41%,94% and 97%,17% and 15%,75% and 63%
Cc1noc(-c2ccc(-c3ccc(CC(=O)O)cc3)cc2)c1NC(=O)O[C@H](C)c1ccccc1Cl,96% and 77%,19% and 15%,70% and 77%,2% and 0%,5% and 4%,4% and 3%,,97% and 99%,9% and 7%,3% and 6%

# Same assay, conditions: human, 24 h, 1 µM, compound concentration 1 uM
row,Compound,Total Cell Count
1,CSc1ccccc1N1CCN(CCCCCC(=O)NC2CCCc3ccccc32)CC1.Cl (centres undefined),250 and 111
2,Cc1noc(-c2ccc(-c3ccc(CC(=O)O)cc3)cc2)c1NC(=O)O[C@H](C)c1ccccc1Cl,277 and 125

# Same assay, conditions: human, 24 h, 10 µM, compound concentration 10 uM
Compound,Population Apoptotic (%),Population Fragmented Nuclei (%),Population Healthy Nuclei (%),Population Hoechst High Intensity Objects (%),Population Membrane Permeable-Phenotype (%),Population Mitochondria Different-Phenotype (%),Population Mitotic Cells (%),Population Normal (%),Population Pyknosed Nuclei (%),Population Tubulin-Different-Phenotype (%)
CSc1ccccc1N1CCN(CCCCCC(=O)NC2CCCc3ccccc32)CC1.Cl (centres undefined),89% and 94%,44% and 19%,28% and 44%,6% and 10%,79% and 90%,81% and 56%,10% and 5%,93% and 89%,26% and 37%,91% and 97%
Cc1noc(-c2ccc(-c3ccc(CC(=O)O)cc3)cc2)c1NC(=O)O[C@H](C)c1ccccc1Cl,92% and 90%,24% and 12%,65% and 80%,1% and 2%,11% and 7%,2%,7% and 9%,98% and 97%,10% and 7%,5% and 4%

# Same assay, conditions: human, 24 h, 10 µM, compound concentration 10 uM
row,Compound,Total Cell Count
1,CSc1ccccc1N1CCN(CCCCCC(=O)NC2CCCc3ccccc32)CC1.Cl (centres undefined),219 and 112
2,Cc1noc(-c2ccc(-c3ccc(CC(=O)O)cc3)cc2)c1NC(=O)O[C@H](C)c1ccccc1Cl,260 and 154

# Same assay, conditions: human, 48 h, 1 µM, compound concentration 1 uM
Compound,Population Apoptotic (%),Population Fragmented Nuclei (%),Population Healthy Nuclei (%),Population Hoechst High Intensity Objects (%),Population Membrane Permeable-Phenotype (%),Population Mitochondria Different-Phenotype (%),Population Normal (%),Population Pyknosed Nuclei (%),Population Tubulin-Different-Phenotype (%),Total Cell Count
CSc1ccccc1N1CCN(CCCCCC(=O)NC2CCCc3ccccc32)CC1.Cl (centres undefined),64% and 95%,25% and 28%,53% and 52%,8% and 5%,42% and 41%,56% and 63%,91% and 94%,21% and 18%,50% and 44%,272 and 137
Cc1noc(-c2ccc(-c3ccc(CC(=O)O)cc3)cc2)c1NC(=O)O[C@H](C)c1ccccc1Cl,97% and 86%,15% and 18%,75% and 72%,1% and 0%,6%,3% and 4%,98% and 100%,9% and 8%,3% and 4%,408 and 170

# Same assay, conditions: human, 48 h, 10 µM, compound concentration 10 uM
Compound,Population Apoptotic (%),Population Fragmented Nuclei (%),Population Healthy Nuclei (%),Population Hoechst High Intensity Objects (%),Population Membrane Permeable-Phenotype (%),Population Mitochondria Different-Phenotype (%),Population Mitotic Cells (%),Population Normal (%),Population Pyknosed Nuclei (%),Population Tubulin-Different-Phenotype (%)
CSc1ccccc1N1CCN(CCCCCC(=O)NC2CCCc3ccccc32)CC1.Cl (centres undefined),98% and 100%,43% and 25%,18% and 20%,15% and 11%,77% and 85%,33% and 45%,1% and 0%,84% and 88%,38% and 54%,75% and 95%
Cc1noc(-c2ccc(-c3ccc(CC(=O)O)cc3)cc2)c1NC(=O)O[C@H](C)c1ccccc1Cl,92% and 85%,19% and 9%,72% and 78%,3% and 4%,7% and 6%,3% and 2%,7% and 14%,96% and 95%,8% and 11%,5% and 4%

# Same assay, conditions: human, 48 h, 10 µM, compound concentration 10 uM
row,Compound,Total Cell Count
1,CSc1ccccc1N1CCN(CCCCCC(=O)NC2CCCc3ccccc32)CC1.Cl (centres undefined),232 and 109
2,Cc1noc(-c2ccc(-c3ccc(CC(=O)O)cc3)cc2)c1NC(=O)O[C@H](C)c1ccccc1Cl,344 and 241
